These results are taken from ChEMBL document CHEMBL1156686, “Xanthine oxidase-activated prodrugs of thymidine phosphorylase inhibitors” (Eur J Med Chem, 2008).

Substrate in the series: O=c1[nH]c(=O)n([C@H]2C[C@H](O)[C@@H](CO)O2)cc1[N+](=O)[O-]
As to the kind of experiment: Activity of Escherichia coli thymidine phosphorylase. In short, it runs like this: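 Recombinant E. coli TP (0.00883 U per 0.2 ml) added to start a continuous spectrophotometric assay. Mix: 0.13 mM 5-nitro-2'-deoxyuridine substrate in 0.1 M potassium phosphate, pH 7.4, 25 °C, read at 355 nm in a microplate. Initial velocity compared with the mean of at least two no-inhibitor controls. Where derived, IC50 used at least five concentrations spanning the value.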

What is called kcat is the number of substrate molecules converted per active site and unit of time at saturation.

B1: Thymidine phosphorylase (Escherichia coli K-12), P07650 (protein)
chain: MFLAQEIIRKKRDGHALSDEEIRFFINGIRDNTISEGQIAALAMTIFFHDMTMPERVSLTMAMRDSGTVLDWKSLHLNGPIVDKHSTGGVGDVTSLMLGPMVAACGGYIPMISGRGLGHTGGTLDKLESIPGFDIFPDDNRFREIIKDVGVAIIGQTSSLAPADKRFYATRDITATVDSIPLITASILAKKLAEGLDALVMDVKVGSGAFMPTYELSEALAEAIVGVANGAGVRTTALLTDMNQVLASSAGNAVEVREAVQFLTGEYRNPRLFDVTMALCVEMLISGKLAKDDAEARAKLQAVLDNGKAAEVFGRMVAAQKGPTDFVENYAKYLPTAMLTKAVYADTEGFVSEMDTRALGMAVVAMGGGRRQASDTIDYSVGFTDMARLGDQVDGQRPLAVIHAKDENNWQEAAKAVKAAIKLADKAPESTPTVYRRISE
B1: the kcat came out at 20 s⁻¹.
